The results in this text go back to ChEMBL document CHEMBL2331364, “A synthetic dolastatin 10 analogue suppresses microtubule dynamics, inhibits cell proliferation, and induces apoptotic cell death” (J Med Chem, 2013).

The species entered for experiment [1] is Homo sapiens. Description: Inhibition of microtubule (unknown origin) GTPase activity using GTP as substrate assessed as reduction of inorganic phosphate release at 20 uM incubated for 10 mins prior to substrate addition measured after 10 mins by ammonium molybdate malachite green assay relative to control. In short, it runs like this: (§1)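 GTP (1 mM) was added and the mixture polymerized at 37 °C for 10 min. Reactions were stopped with perchloric acid, and released phosphate was measured by ammonium molybdate–malachite green.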

Experiment [2] concerns HeLa. Description: Cell cycle arrest in human HeLa cells assessed as accumulation at G2/M phase at 30 nM after 24 hrs by propidium iodide staining-based flow cytometry (reference value: 4%). Format: functional. For orientation: In flow cytometry, cells or beads pass a laser one at a time.
The subject of experiment [3] is MCF7. The experiment can be described thus: Inhibition of microtubule (unknown origin) dynamics in GFP-tubulin transfected human MCF7 cells assessed as decrease in microtubule shortening length at 15 nM by confocal laser scanning microscopy relative to control. Format: cell-based. In short, it runs like this:
(§2)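 EGFP-tubulin transfected MCF-7 cells were treated with vehicle or 15 nM, and individual microtubules were tracked by confocal laser scanning microscopy, 20 microtubules per condition. Life-history parameters were derived as previously described. Significance was tested by one-way ANOVA.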

In experiment [4] the test system is MCF7. The experiment can be described thus: Inhibition of microtubule (unknown origin) dynamics in GFP-tubulin transfected human MCF7 cells assessed as decrease in microtubule dynamicity at 15 nM by confocal laser scanning microscopy relative to control. Format: cell-based. In short, it runs like this: as §2
Experiment [5] deals with Tubulin (Homo sapiens) (UniProt P68371+Q9H4B7+P0DPH7+P68366+Q13509+Q71U36+P04350+Q3ZCM7+P07437+P68363+Q9BQE3+Q6PEY2+Q13885+Q9BVA1+Q9BUF5). Description: (§3) Binding affinity to tubulin (unknown origin) after 15 mins by fluorescence spectrophotometry. Format: protein-complex assay. In short, it runs like this:
(§4)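 Goat brain tubulin (2 μM) was incubated with ligand (5–100 μM) in 25 mM Pipes pH 6.8 for 15 min at 25 °C, read with excitation 295 nm and emission 336 nm in a 0.3 cm cell. No inner-filter correction was applied. ΔF was fitted to a quadratic binding equation to give Kd. Value is the average of five independent experiments.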

Experiment [6] has as its target Tubulin. The description is as §3. Format: protein-complex assay, Homo sapiens. In short, it runs like this:
as §4

For experiment [7], the species on record is Homo sapiens. Description: Inhibition of microtubule (unknown origin) assembly at 1 to 10 uM incubated for 15 mins prior to GTP addition measured for 30 mins by 90 degree light scattering-based fluorescence spectrophotometric method. The essentials: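 MAP-rich tubulin (1 mg/mL) was preincubated with 1, 3, 5 or 10 μM in PEM buffer (25 mM Pipes pH 6.8, 3 mM MgCl2, 1 mM EGTA) for 15 min on ice. GTP (1 mM) was then added and assembly monitored by 90° light scattering at 400 nm for 30 min at 37 °C.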

Experiment [8] has as its system MCF7. The experiment can be described thus: Inhibition of microtubule (unknown origin) dynamics in GFP-tubulin transfected human MCF7 cells assessed as increase in microtubule pause time at 15 nM by confocal laser scanning microscopy relative to control. Format: cell-based. In short, it runs like this: (§5)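 EGFP-tubulin-transfected MCF-7 cells grown in EMEM with 10% FBS at 37 °C in 5% CO2, exposed to 15 nM compound (DMSO vehicle) or vehicle. Individual microtubules were followed by time-lapse confocal laser scanning microscopy and life-history traces were recorded. Kinetic parameters were derived from these traces, 20 microtubules per condition. Significance was tested by one-way ANOVA.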

The species named for experiment [9] is Homo sapiens. Description: Inhibition of microtubule (unknown origin) GTPase activity using GTP as substrate assessed as reduction of inorganic phosphate release incubated for 10 mins prior to substrate addition measured after 10 mins by ammonium molybdate malachite green assay. In short, it runs like this: as §1
For experiment [10], the system named is HeLa. The experiment can be described thus: Cell cycle arrest in human HeLa cells assessed as accumulation at G2/M phase at 45 nM after 24 hrs by propidium iodide staining-based flow cytometry (reference value: 4%). Format: functional.
Experiment [11] relates to MCF7. The experiment can be described thus: Inhibition of microtubule (unknown origin) dynamics in GFP-tubulin transfected human MCF7 cells assessed as microtubule catastrophe events at 15 nM by confocal laser scanning microscopy (reference value: 4 +/- 1.2 events/min). Format: cell-based. The essentials: as §5
For experiment [12], the system named is HeLa. Description: Induction of apoptosis in human HeLa cells assessed as genomic DNA fragmentation at 7 to 30 nM after 40 hrs by ethidium bromide staining-based electrophoresis. Format: functional, cell-based.
Experiment [13] deals with HeLa. Description: Antimitotic activity in human HeLa cells assessed as increase in phosphohistone H3 (Ser10) positive cell population at 30 nM after 24 hrs by fluorescence microscopic analysis (reference value: 3 +/- 0.3 %). Format: functional.
Experiment [14] has as its system MCF7. Description: Inhibition of microtubule (unknown origin) dynamics in GFP-tubulin transfected human MCF7 cells assessed as decrease in microtubule catastrophe frequency at 15 nM by confocal laser scanning microscopy relative to control. Format: cell-based. In short, it runs like this:
as §2

Experiment [15] has as its system HeLa. The experiment can be described thus: Induction of mitotic microtubule depolymerization in human HeLa cells assessed as unorganized chromosomes at metaphase plate at 15 nM after 24 hrs by Hoechst 33258 dye-based fluorescence microscopy. Format: cell-based.
The subject of experiment [16] is HeLa. The experiment can be described thus: Induction of mitotic microtubule depolymerization in human HeLa cells at 7 nM after 24 hrs by Hoechst 33258 dye-based fluorescence microscopy relative to control. Format: cell-based.
The subject of experiment [17] is MCF7. Description: Inhibition of microtubule (unknown origin) dynamics in GFP-tubulin transfected human MCF7 cells assessed as decrease in microtubule growth at 15 nM by confocal laser scanning microscopy relative to control. Format: cell-based. The essentials:
as §2

In experiment [18] the test system is HeLa. The experiment can be described thus: Inhibition of microtubule-kinetochore tension in human HeLa cells assessed as Mad2 accumulation at kinetochoric region at 15 to 45 nM after 24 hrs by Hoechst 33258 dye-based Hec1 staining assay. Format: cell-based.
The subject of experiment [19] is HeLa. Description: Induction of apoptosis in human HeLa cells assessed as procaspase-3 activation at 30 nM after 24 hrs by Western blot analysis. Format: functional, cell-based. In short, it runs like this: (§6)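 HeLa cells were treated with vehicle or 30 nM for 24 h and washed twice in PBS. Lysates were Western blotted with antibodies to JNK1, phospho-JNK, procaspase-3 and PARP.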
A general note: Immunoblotting shows a protein as a band on a membrane.

In experiment [20] the test system is HeLa. Description: Inhibition of mitosis in human HeLa cells assessed as mitotic index ratio at 30 nM after 48 hrs by Hoechst 33258 DNA staining assay (reference value: 3). Format: functional. The essentials:
(§7)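 HeLa cells were treated with vehicle or 7, 15 or 30 nM compound for 24 or 48 h. DNA was stained with Hoechst 33258, and mitotic cells were counted by fluorescence microscopy to give the mitotic index, compared against vehicle-treated cells.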

Experiment [21] deals with HeLa. Description: Induction of apoptosis in human HeLa cells assessed as activated JNK1 level at 30 nM after 24 hrs by Western blot analysis relative to control. Format: functional, cell-based. In short, it runs like this:
as §6

Experiment [22] concerns HeLa. Description: Antimitotic activity in human HeLa cells assessed as increase in phosphohistone H3 (Ser10) positive cell population after 24 hrs by fluorescence microscopic analysis. Format: functional, cell-based.
The test system of experiment [23] is HeLa. The experiment can be described thus: Inhibition of mitosis in human HeLa cells assessed as mitotic index ratio at 15 nM after 48 hrs by Hoechst 33258 DNA staining assay (reference value: 3). Format: functional. The essentials: as §7
Experiment [24] has as its system MDA-MB-231. Description: Cytotoxicity against human MDA-MB-231 cells after 24 to 48 hrs by trypan blue assay. Format: functional, cell-based. In short, it runs like this:
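Cells were seeded at 1 × 10^5 cells/mL, grown 24 h at 37 °C in 5% CO2, then given vehicle (0.1% DMSO) or 1–80 nM for a further 24 or 48 h. Attached plus floating cells were counted after trypan blue staining. Percent inhibition was plotted against concentration to give IC50. Average of three independent experiments.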

Each structure is given as a SMILES string. Active and inactive are the calls of the source. The calls are words filed in the database; no cut-off is given here.

The inhibition is the drop in the measured response relative to a control, in per cent. By Kd is commonly meant the concentration at which binding is half-saturated. By IC50 is commonly meant the concentration that inhibits the measured activity by half. A higher IC50 goes with a need for much substance. `CC[C@H](C)[C@@H]([C@@H](CC(=O)NC[C@H]1O[C@H](C(=O)NCCc2ccccc2)[C@@H](OC)[C@@H]1OC)OC)N(C)C(=O)[C@@H](NC(=O)[C@@H](NC)C(C)C)C(C)C`: the inhibition in experiment [1] is 54%; in experiment [3], 44%; in [4], 50%; in [8], 50%; in experiment [9], “Dose-dependent effect”; in experiment [14], 32%. For the same compound, in experiment [17], the inhibition amounted to 31%. In addition, the Activity is 9% in experiment [2]; “Dose-dependent effect” in experiment [5]; 17% in [10]; 3 min⁻¹ in [11]; 14% in [13]; “Dose-dependent effect” in [22]. The Kd in [6] is 29.4 µM. Further, the inhibition result in [7] is “Active”. Besides, the outcome in [12], in [15], in [18], in [19] and in experiment [21] was Active. The result in experiment [16] was inactive. Besides, the Ratio in [20] was found to be 16; in experiment [23], 11. The same compound displayed an IC50 in experiment [24] of 13 nM.
